The source of these data is ChEMBL document CHEMBL1133571, “Extended TIP(P) analogues as precursors for labeled delta-opioid receptor ligands” (J Med Chem, 2000).

Values joined by “and” are separate entries in the source; they are usually repeats but may differ in a detail not shown here. Identical values can stand only once. Where a SMILES comes first, the peptide text is derived from it. [ ]: non-standard residue; d: D form. Tic = O=C(O)[C@@H]1Cc2ccccc2CN1

Experiment [1] addresses Delta-type opioid receptor (Homo sapiens, UniProt P41143). Put plainly: Affinity towards human Opioid receptor delta 1 on CHO cell membranes using [3H]DPDPE displacement. The procedure, abridged:
(§1)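 Membranes from CHO cells stably expressing cloned δ or µ receptors. Incubated 90 min at 22 °C with peptide concentrations up to 10 µM, 3 mM Mg2+, and peptidase inhibitors (10 µM bestatin, 30 µM captopril, 50 µM L-leucyl-L-leucine). Nonspecific binding measured with 10 µM unlabeled ligand. IC50 from nonlinear regression converted to Ki by Cheng-Prusoff (KD: [3H]DPDPE 0.5 nM, δ; [3H]DAMGO 0.644 nM, µ).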

The next experiment concerns the target Mu-type opioid receptor (Homo sapiens, UniProt P35372). Briefly: Affinity towards human Opioid receptor mu 1 on CHO cell membranes using [3H]DAMGO displacement. The procedure, abridged:
as §1

Mu-type opioid receptor, sequence (P35372 whole entry): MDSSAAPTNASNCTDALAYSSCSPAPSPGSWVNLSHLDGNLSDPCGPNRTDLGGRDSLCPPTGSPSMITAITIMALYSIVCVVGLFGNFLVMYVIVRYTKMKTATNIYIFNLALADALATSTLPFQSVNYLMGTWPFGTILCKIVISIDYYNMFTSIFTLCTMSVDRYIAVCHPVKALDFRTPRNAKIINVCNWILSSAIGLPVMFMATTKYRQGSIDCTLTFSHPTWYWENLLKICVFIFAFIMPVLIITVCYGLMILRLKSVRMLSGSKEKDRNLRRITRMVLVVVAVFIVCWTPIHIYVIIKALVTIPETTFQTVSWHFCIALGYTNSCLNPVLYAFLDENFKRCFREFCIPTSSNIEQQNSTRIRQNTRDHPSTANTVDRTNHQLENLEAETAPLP
Delta-type opioid receptor, sequence (P41143 whole entry): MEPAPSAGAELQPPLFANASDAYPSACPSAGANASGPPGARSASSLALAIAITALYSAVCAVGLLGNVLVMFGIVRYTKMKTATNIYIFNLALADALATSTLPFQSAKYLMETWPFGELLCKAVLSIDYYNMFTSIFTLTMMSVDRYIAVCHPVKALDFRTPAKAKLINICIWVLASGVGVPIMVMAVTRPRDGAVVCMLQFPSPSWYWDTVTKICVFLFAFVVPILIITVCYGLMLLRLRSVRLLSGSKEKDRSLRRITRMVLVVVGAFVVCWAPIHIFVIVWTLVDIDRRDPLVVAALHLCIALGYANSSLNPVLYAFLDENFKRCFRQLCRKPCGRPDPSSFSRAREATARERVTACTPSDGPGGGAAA

Usually Ki stands for a measure of affinity in units of concentration, obtained from inhibition or displacement. A high value points to weaker binding. Regarding `NC(=O)[C@@H](CCC(=O)O)NC(=O)[C@H](Cc1ccccc1)NC(=O)[C@@H]1Cc2ccccc2CN1C(=O)[C@@H](N)Cc1ccc(O)cc1`, the Ki is 0.0349 µM in experiment [1] and over 4.5 µM on Mu-type opioid receptor.
The matching figures for `NC(=O)C[C@@H](NC(=O)[C@H](Cc1ccccc1)NC(=O)[C@@H]1Cc2ccccc2CN1C(=O)[C@@H](N)Cc1ccc(O)cc1)C(=O)O`: 0.0137 µM and over 4.5 µM.
The matching figures for `NC(=O)[C@H](CC(=O)O)NC(=O)[C@H](Cc1ccccc1)NC(=O)[C@H](Cc1ccccc1)NC(=O)[C@@H]1Cc2ccccc2CN1C(=O)[C@@H](N)Cc1ccc(O)cc1`: 0.0095 µM and over 4 µM.
In the same order, the values of `CC(=O)NCCCC[C@@H](NC(=O)[C@H](Cc1ccccc1)NC(=O)[C@@H]1Cc2ccccc2CN1C(=O)[C@@H](N)Cc1ccc(O)cc1)C(=O)O` are 0.0216 µM and over 4.5 µM.
Regarding `NC(=O)C[C@@H](NC(=O)[C@H](Cc1ccccc1)NC(=O)[C@H](Cc1ccccc1)NC(=O)[C@@H]1Cc2ccccc2CN1C(=O)[C@@H](N)Cc1ccc(O)cc1)C(=O)O`, the Ki worked out at 0.0081 µM in experiment [1] and 3.2 µM on Mu-type opioid receptor.
For the molecule `NC(=O)[C@@H](CC(=O)O)NC(=O)[C@H](Cc1ccccc1)NC(=O)[C@H](Cc1ccccc1)NC(=O)[C@@H]1Cc2ccccc2CN1C(=O)[C@@H](N)Cc1ccc(O)cc1`, the results for the Ki (in experiment [1]; at Mu-type opioid receptor) were 0.0103 µM and 3.28 µM, respectively.
For `NC(=O)CC[C@H](NC(=O)[C@H](Cc1ccccc1)NC(=O)[C@@H]1Cc2ccccc2CN1C(=O)[C@@H](N)Cc1ccc(O)cc1)C(=O)O`, the Ki in experiment [1] was 0.0377 µM; at Mu-type opioid receptor, over 4.5 µM.
`NC(=O)[C@H](CCC(=O)O)NC(=O)[C@H](Cc1ccccc1)NC(=O)[C@@H]1Cc2ccccc2CN1C(=O)[C@@H](N)Cc1ccc(O)cc1`: the Ki in experiment [1] worked out at 0.0199 µM; at Mu-type opioid receptor, 4.5 µM.
The matching figures for `NC(=O)CC[C@@H](NC(=O)[C@H](Cc1ccccc1)NC(=O)[C@H](Cc1ccccc1)NC(=O)[C@@H]1Cc2ccccc2CN1C(=O)[C@@H](N)Cc1ccc(O)cc1)C(=O)O`: 0.0051 µM and over 4.5 µM.
For the molecule `N[C@@H](Cc1ccc(O)cc1)C(=O)N1Cc2ccccc2C[C@H]1C(=O)N[C@@H](Cc1ccccc1)C(=O)N[C@@H](Cc1ccccc1)C(=O)O` (H-Y[Tic]FF-OH), the Ki in experiment [1] is 0.0061 µM and 0.00122 µM; on Mu-type opioid receptor, over 4.5 µM.
`NC(=O)[C@@H](CCC(=O)O)NC(=O)[C@H](Cc1ccccc1)NC(=O)[C@H](Cc1ccccc1)NC(=O)[C@@H]1Cc2ccccc2CN1C(=O)[C@@H](N)Cc1ccc(O)cc1`: the Ki is 0.0078 µM in experiment [1] and 1.95 µM on Mu-type opioid receptor.
Turning to `NC(=O)CC[C@@H](NC(=O)[C@H](Cc1ccccc1)NC(=O)[C@@H]1Cc2ccccc2CN1C(=O)[C@@H](N)Cc1ccc(O)cc1)C(=O)O`, the results for the Ki (in experiment [1]; on Mu-type opioid receptor) were 0.005 µM and over 4.5 µM, respectively.
In the same order, the values of `NC(=O)C[C@H](NC(=O)[C@H](Cc1ccccc1)NC(=O)[C@H](Cc1ccccc1)NC(=O)[C@@H]1Cc2ccccc2CN1C(=O)[C@@H](N)Cc1ccc(O)cc1)C(=O)O` are 0.0071 µM and over 4.5 µM.
The matching figures for `CC(=O)NCCCC[C@H](NC(=O)[C@H](Cc1ccccc1)NC(=O)[C@@H]1Cc2ccccc2CN1C(=O)[C@@H](N)Cc1ccc(O)cc1)C(=O)O`: 0.0278 µM and over 4.5 µM.
In the same order, the values of `NC(=O)[C@H](CCC(=O)O)NC(=O)[C@H](Cc1ccccc1)NC(=O)[C@H](Cc1ccccc1)NC(=O)[C@@H]1Cc2ccccc2CN1C(=O)[C@@H](N)Cc1ccc(O)cc1` are 0.0099 µM and over 4.5 µM.
Regarding `N[C@@H](Cc1ccc(O)cc1)C(=O)N1Cc2ccccc2C[C@H]1C(=O)N[C@@H](Cc1ccccc1)C(=O)O` (H-Tyr-[Tic]-Phe-OH), the Ki in experiment [1] was 0.148 µM; on Mu-type opioid receptor, over 4.5 µM.
The matching figures for `NC(=O)[C@H](CC(=O)O)NC(=O)[C@H](Cc1ccccc1)NC(=O)[C@@H]1Cc2ccccc2CN1C(=O)[C@@H](N)Cc1ccc(O)cc1`: 0.0214 µM and over 4.5 µM.
As for `NC(=O)CC[C@H](NC(=O)[C@H](Cc1ccccc1)NC(=O)[C@H](Cc1ccccc1)NC(=O)[C@@H]1Cc2ccccc2CN1C(=O)[C@@H](N)Cc1ccc(O)cc1)C(=O)O`, the Ki in experiment [1] was 0.0097 µM; at Mu-type opioid receptor it was over 4.5 µM.
For the molecule `CC(=O)NCCCC[C@@H](NC(=O)[C@H](Cc1ccccc1)NC(=O)[C@H](Cc1ccccc1)NC(=O)[C@@H]1Cc2ccccc2CN1C(=O)[C@@H](N)Cc1ccc(O)cc1)C(=O)O`, the Ki in experiment [1] was 0.0163 µM and 0.0215 µM; on Mu-type opioid receptor, over 4.5 µM.
For `NC(=O)[C@@H](CC(=O)O)NC(=O)[C@H](Cc1ccccc1)NC(=O)[C@@H]1Cc2ccccc2CN1C(=O)[C@@H](N)Cc1ccc(O)cc1`, the Ki in experiment [1] is 0.069 µM; on Mu-type opioid receptor it was over 4.5 µM.
The matching figures for `NC(=O)C[C@H](NC(=O)[C@H](Cc1ccccc1)NC(=O)[C@@H]1Cc2ccccc2CN1C(=O)[C@@H](N)Cc1ccc(O)cc1)C(=O)O`: 0.0611 µM and over 4.5 µM.
